Key:
[1] = Drug excretion in human urine at 30 mg, po single dose measured at 0 to 24 hrs; format: ADME, organism-based; set-up: dosed compound name [14C]SB-649868; details: in vivo
Procedure, shortened: (§1)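 After one oral 30 mg [14C] dose in eight healthy men, urine was collected at 0–6, 6–12 and 12–24 h, then every 24 h to 216 h. Feces were collected every 24 h to 216 h and homogenized 1:1 with water. Radioactivity was counted by LSC in triplicate aliquots. Results given as cumulative % of dose, mean (S.D.).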

Homo sapiens [2] = test: Total drug excretion in human at 30 mg, po single dose measured at 0 to 168 hrs; format: ADME, organism-based; set-up: dosed compound name [14C]SB-649868; details: in vivo; procedure, shortened: as §1
[3] = Drug excretion in human feces at 30 mg, po single dose measured at 0 to 144 hrs; format: ADME, organism-based; set-up: dosed compound name [14C]SB-649868; details: in vivo; procedure, shortened: as §1
Homo sapiens [4] = test: Total drug excretion in human at 30 mg, po single dose measured at 0 to 96 hrs; format: ADME, organism-based; set-up: dosed compound name [14C]SB-649868; details: in vivo
Procedure, shortened: (§2)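 Healthy male volunteers (n=8) given single oral 30 mg (approx. 70 µCi) [14C]-labelled dose in a capsule with 160 ml water. Urine collected pre-dose, 0–6, 6–12, 12–24 h, then 24 h intervals to 216 h; feces at 24 h intervals to 216 h, homogenized 1:1 with water. Triplicate aliquots counted by LSC with quench correction and background subtraction; cumulative excretion expressed as % of dose.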

Homo sapiens [5] = test: Total drug excretion in human at 30 mg, po single dose measured at 0 to 48 hrs; format: ADME, organism-based; set-up: dosed compound name [14C]SB-649868; details: in vivo; procedure, shortened: as §1
[6] = Drug excretion in human feces at 30 mg, po single dose measured at 0 to 192 hrs; format: ADME, organism-based; set-up: dosed compound name [14C]SB-649868; details: in vivo; procedure, shortened: as §1
Homo sapiens [7] = test: Total drug excretion in human at 30 mg, po single dose measured at 0 to 6 hrs; format: ADME, organism-based; set-up: dosed compound name [14C]SB-649868; details: in vivo; procedure, shortened: as §2
[8] = Drug excretion in human urine at 30 mg, po single dose measured at 0 to 72 hrs; format: ADME, organism-based; set-up: dosed compound name [14C]SB-649868; details: in vivo; procedure, shortened: as §1
Homo sapiens [9] = test: Total drug excretion in human at 30 mg, po single dose measured at 0 to 192 hrs; format: ADME, organism-based; set-up: dosed compound name [14C]SB-649868; details: in vivo; procedure, shortened: as §1
[10] = Drug excretion in human feces at 30 mg, po single dose measured at 0 to 216 hrs; format: ADME, organism-based; set-up: dosed compound name [14C]SB-649868; details: in vivo; procedure, shortened: as §1
Homo sapiens [11] = test: Total drug excretion in human at 30 mg, po single dose measured at 0 to 24 hrs; format: ADME, organism-based; set-up: dosed compound name [14C]SB-649868; details: in vivo; procedure, shortened: as §1
[12] = Drug excretion in human urine at 30 mg, po single dose measured at 0 to 144 hrs; format: ADME, organism-based; set-up: dosed compound name [14C]SB-649868; details: in vivo; procedure, shortened: as §1
Homo sapiens [13] = test: Total drug excretion in human at 30 mg, po single dose measured at 0 to 120 hrs; format: ADME, organism-based; set-up: dosed compound name [14C]SB-649868; details: in vivo; procedure, shortened: as §1
[14] = Drug excretion in human urine at 30 mg, po single dose measured at 0 to 96 hrs; format: ADME, organism-based; set-up: dosed compound name [14C]SB-649868; details: in vivo; procedure, shortened: as §1
[15] = Drug excretion in human urine at 30 mg, po single dose measured at 0 to 12 hrs; format: ADME, organism-based; set-up: dosed compound name [14C]SB-649868; details: in vivo; procedure, shortened: as §1
[16] = Drug excretion in human urine at 30 mg, po single dose measured at 0 to 216 hrs; format: ADME, organism-based; set-up: dosed compound name [14C]SB-649868; details: in vivo; procedure, shortened: as §1
Homo sapiens [17] = test: Total drug excretion in human at 30 mg, po single dose measured at 0 to 72 hrs; format: ADME, organism-based; set-up: dosed compound name [14C]SB-649868; details: in vivo; procedure, shortened: as §2
[18] = Drug excretion in human urine at 30 mg, po single dose measured at 0 to 6 hrs; format: ADME, organism-based; set-up: dosed compound name [14C]SB-649868; details: in vivo; procedure, shortened: as §1
[19] = Drug excretion in human feces at 30 mg, po single dose measured at 0 to 48 hrs; format: ADME, organism-based; set-up: dosed compound name [14C]SB-649868; details: in vivo; procedure, shortened: as §1
Homo sapiens [20] = test: Tmax in human plasma assessed as total radioactivity at 30 mg, po single dose; format: ADME, organism-based; set-up: dosed compound name [14C]SB-649868; details: in vivo
Procedure, shortened: (§3)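 Eight healthy men given one oral capsule of [14C] drug, 30 mg (approx. 70 µCi), with 160 ml water. Blood in K-EDTA tubes from pre-dose to 96 h, chilled and spun at 4°C. Plasma read by LSC in triplicate 0.25 ml aliquots, quench-corrected and background-subtracted. Noncompartmental analysis: Cmax and tmax read from the data, t1/2 = ln2/λz, AUC by linear-up/log-down trapezoids. Geometric means.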

Homo sapiens [21] = test: Apparent half life in human plasma assessed as total radioactivity at 30 mg, po single dose; format: ADME, organism-based; set-up: dosed compound name [14C]SB-649868; details: in vivo; procedure, shortened: as §3
Homo sapiens [22] = test: AUC (0 to t) in human plasma assessed as total radioactivity at 30 mg, po single dose; format: ADME, organism-based; set-up: dosed compound name [14C]SB-649868; details: in vivo; procedure, shortened: as §3
[23] = Drug excretion in human urine at 30 mg, po single dose measured at 0 to 192 hrs; format: ADME, organism-based; set-up: dosed compound name [14C]SB-649868; details: in vivo; procedure, shortened: as §1
Homo sapiens [24] = test: AUC (0 to infinity) in human plasma assessed as total radioactivity at 30 mg, po single dose; format: ADME, organism-based; set-up: dosed compound name [14C]SB-649868; details: in vivo; procedure, shortened: as §3
[25] = Drug excretion in human feces at 30 mg, po single dose measured at 0 to 24 hrs; format: ADME, organism-based; set-up: dosed compound name [14C]SB-649868; details: in vivo; procedure, shortened: as §1
[26] = Drug excretion in human urine at 30 mg, po single dose measured at 0 to 120 hrs; format: ADME, organism-based; set-up: dosed compound name [14C]SB-649868; details: in vivo; procedure, shortened: as §1
[27] = Drug excretion in human feces at 30 mg, po single dose measured at 0 to 72 hrs; format: ADME, organism-based; set-up: dosed compound name [14C]SB-649868; details: in vivo; procedure, shortened: as §1
[28] = Drug excretion in human urine at 30 mg, po single dose measured at 0 to 48 hrs; format: ADME, organism-based; set-up: dosed compound name [14C]SB-649868; details: in vivo; procedure, shortened: as §1
[29] = Drug excretion in human feces at 30 mg, po single dose measured at 0 to 168 hrs; format: ADME, organism-based; set-up: dosed compound name [14C]SB-649868; details: in vivo; procedure, shortened: as §1
[30] = Drug excretion in human feces at 30 mg, po single dose measured at 0 to 120 hrs; format: ADME, organism-based; set-up: dosed compound name [14C]SB-649868; details: in vivo; procedure, shortened: as §1
[31] = Drug excretion in human feces at 30 mg, po single dose measured at 0 to 96 hrs; format: ADME, organism-based; set-up: dosed compound name [14C]SB-649868; details: in vivo; procedure, shortened: as §1
Homo sapiens [32] = test: Cmax in human plasma assessed as total radioactivity at 30 mg, po single dose; format: ADME, organism-based; set-up: dosed compound name [14C]SB-649868; details: in vivo; procedure, shortened: as §3
Homo sapiens [33] = test: Total drug excretion in human at 30 mg, po single dose measured at 0 to 144 hrs; format: ADME, organism-based; set-up: dosed compound name [14C]SB-649868; details: in vivo; procedure, shortened: as §1
Homo sapiens [34] = test: Total drug excretion in human at 30 mg, po single dose measured at 0 to 12 hrs; format: ADME, organism-based; set-up: dosed compound name [14C]SB-649868; details: in vivo; procedure, shortened: as §1
Homo sapiens [35] = test: Total drug excretion in human at 30 mg, po single dose measured at 0 to 216 hrs; format: ADME, organism-based; set-up: dosed compound name [14C]SB-649868; details: in vivo; procedure, shortened: as §1
[36] = Drug excretion in human urine at 30 mg, po single dose measured at 0 to 168 hrs; format: ADME, organism-based; set-up: dosed compound name [14C]SB-649868; details: in vivo; procedure, shortened: as §1
[37] = Drug level in human urine treated with [14C]SB-649868 at 30 mg, po single dose after 0 to 72 hrs by HPLC-MSn analysis; details: in vivo, 0-72 h
[38] = Drug level in human feces treated with [14C]SB-649868 at 30 mg, po single dose by HPLC-MSn analysis; details: in vivo

SMILES: C[14c]1nc(C(=O)N2CCCC[C@H]2CNC(=O)c2cccc3occc23)c(-c2ccc(F)cc2)s1
- Radiolabel recovery [1]: 8.9%
- Radiolabel recovery (Homo sapiens [2]): 89.7%
- Radiolabel recovery [3]: 76.8%
- Radiolabel recovery (Homo sapiens [4]): 81.2%
- Radiolabel recovery (Homo sapiens [5]): 47.5%
- Radiolabel recovery [6]: 78.5%
- Radiolabel recovery (Homo sapiens [7]): 2.3%
- Radiolabel recovery [8]: 11.3%
- Radiolabel recovery (Homo sapiens [9]): 90.5%
- Radiolabel recovery [10]: 79.1%
- Radiolabel recovery (Homo sapiens [11]): 10.8%
- Radiolabel recovery [12]: 11.9%
- Radiolabel recovery (Homo sapiens [13]): 87.3%
- Radiolabel recovery [14]: 11.6%
- Radiolabel recovery [15]: 5.9%
- Radiolabel recovery [16]: 12%
- Radiolabel recovery (Homo sapiens [17]): 71.3%
- Radiolabel recovery [18]: 2.3%
- Radiolabel recovery [19]: 36.8%
- Radiolabel recovery (Homo sapiens [20]): 4 h
- Radiolabel recovery (Homo sapiens [21]): 39.3 h
- Radiolabel recovery (Homo sapiens [22]): 31 ugequiv.hr/ml
- Radiolabel recovery [23]: 12%
- Radiolabel recovery (Homo sapiens [24]): 37.3 ugequiv.hr/ml
- Radiolabel recovery [25]: 1.9%
- Radiolabel recovery [26]: 11.7%
- Radiolabel recovery [27]: 60%
- Radiolabel recovery [28]: 10.7%
- Radiolabel recovery [29]: 77.7%
- Radiolabel recovery [30]: 75.6%
- Radiolabel recovery [31]: 69.6%
- Radiolabel recovery (Homo sapiens [32]): 1.66 ugequiv/ml
- Radiolabel recovery (Homo sapiens [33]): 88.7%
- Radiolabel recovery (Homo sapiens [34]): 5.9%
- Radiolabel recovery (Homo sapiens [35]): 91.1%
- Radiolabel recovery [36]: 11.9%

SMILES: Cc1nc(C(=O)N2CCCC[C@H]2Cn2ccc3c(O)cccc3c2=O)c(-c2ccc(F)cc2)s1
- Compound recovery [37]: Below quantification limit
- Compound recovery [38]: 0.7%

From ChEMBL document CHEMBL3525942, “Disposition and metabolism of [14C]SB-649868, an orexin 1 and 2 receptor antagonist, in humans” (Drug Metab Dispos, 2011)
